Source: ChEMBL document CHEMBL3751780, “Rational design, synthesis and in vitro evaluation of allylidene hydrazinecarboximidamide derivatives as BACE-1 inhibitors” (Bioorg Med Chem Lett, 2016)
pIC50: −log10 of the molar value. Calls of active or inactive are those of the source. The rule behind the calls is not given here.

Columns and labels:
[1] = biological target: T1, Beta-secretase 1 (Homo sapiens, UniProt P56817); experiment: Inhibition of human BACE1 (1 to 460 residues) using APP-based peptide as substrate at 10 uM incubated for 60 mins by FRET analysis
How it was run: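 Measured by FRET. Test compounds were screened at one fixed concentration and reported as percent inhibition, given as mean ± SD of triplicate experiments performed independently.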

[2] = Cytotoxicity against human […] cells at 10 uM after 24 hrs by MTT assay; assay type: cell-based
[3] = biological target: T1, Beta-secretase 1; experiment: Inhibition of human BACE1 (1 to 460 residues) using APP-based peptide as substrate incubated for 60 mins by FRET analysis

T1 sequence (P56817 whole entry, the tested form may be a part): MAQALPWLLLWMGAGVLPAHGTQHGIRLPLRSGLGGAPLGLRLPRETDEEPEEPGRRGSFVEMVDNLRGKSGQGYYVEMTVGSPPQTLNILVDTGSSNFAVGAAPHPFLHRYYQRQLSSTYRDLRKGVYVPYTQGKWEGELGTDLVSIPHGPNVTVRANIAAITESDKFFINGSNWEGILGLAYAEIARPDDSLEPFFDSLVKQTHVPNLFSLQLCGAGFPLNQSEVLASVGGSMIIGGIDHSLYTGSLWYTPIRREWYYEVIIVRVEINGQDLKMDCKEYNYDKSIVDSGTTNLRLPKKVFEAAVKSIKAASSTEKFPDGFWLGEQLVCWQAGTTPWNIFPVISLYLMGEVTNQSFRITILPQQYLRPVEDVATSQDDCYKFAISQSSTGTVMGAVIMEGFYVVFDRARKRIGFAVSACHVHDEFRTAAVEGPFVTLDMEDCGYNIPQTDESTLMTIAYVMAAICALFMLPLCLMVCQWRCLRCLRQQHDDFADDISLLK

Row | Structure (SMILES) | inhibition [1] | Activity [2] | pIC50 [3]
1 | COc1ccc(OC)c(/C=C/C(=N/NC(=N)N)c2cccc(Br)c2)c1 | 23.9% | Non-toxic | 
2 | N=C(N)N/N=C(/C=C/c1ccccc1)c1ccc(Cl)cc1 | 18% | Non-toxic | 
3 | N=C(N)N/N=C(/C=C/c1ccccc1)c1cccc([N+](=O)[O-])c1 | 23.4% | Non-toxic | 
4 | CN(C)c1ccc(/C=C/C(=N/NC(=N)N)c2cccc([N+](=O)[O-])c2)cc1 | 28% | Non-toxic | 
5 | Cc1ccc(C(/C=C/c2ccc(N(C)C)cc2)=N\NC(=N)N)cc1 | 10.8% | Non-toxic | 
6 | COc1ccc(C(/C=C/c2cccc([N+](=O)[O-])c2)=N\NC(=N)N)cc1 | 11% | Non-toxic | 
7 | N=C(N)N/N=C(/C=C/c1ccccc1)c1ccccc1 | 10.8% | Non-toxic | 
8 | COc1ccc(/C=C/C(=N/NC(=N)N)c2cccc(Br)c2)cc1OC | 25.9% | Non-toxic | 
9 | COc1ccc(/C=C/C(=N/NC(=N)N)c2ccc(Cl)cc2)cc1OC | 78.2% | Non-toxic | 5.19
10 | COc1ccc(/C=C/C(=N/NC(=N)N)c2ccccc2)cc1OC | 42.1% | Non-toxic | 
11 | COc1ccc(/C=C/C(=N/NC(=N)N)c2ccc(Cl)cc2Cl)cc1OC | 21.8% | Non-toxic | 
12 | CN(C)c1ccc(/C=C/C(=N/NC(=N)N)c2ccc([N+](=O)[O-])cc2)cc1 | 23.9% | Non-toxic | 
13 | COc1ccc(OC)c(/C=C/C(=N/NC(=N)N)c2ccccc2)c1 | 32.6% | Non-toxic | 
14 | COc1ccc(C(/C=C/c2cc(OC)ccc2OC)=N\NC(=N)N)cc1 | 10.3% | Non-toxic | 
15 | N=C(N)N/N=C(/C=C/c1cccc([N+](=O)[O-])c1)c1ccccc1 | 47.9% | Non-toxic | 
16 | N=C(N)N/N=C(/C=C/c1cccc([N+](=O)[O-])c1)c1ccc([N+](=O)[O-])cc1 | 62.1% | Non-toxic | 
17 | N=C(N)N/N=C(/C=C/c1ccccc1)c1cccc(O)c1 |  | Non-toxic | 
18 | COc1ccc(/C=C/C(=N/NC(=N)N)c2ccc([N+](=O)[O-])cc2)cc1OC | 61.2% | Non-toxic | 
19 | CN(C)c1ccc(/C=C/C(=N/NC(=N)N)c2ccccc2)cc1 | inactive | Non-toxic | 
20 | N=C(N)N/N=C(/C=C/c1cccc([N+](=O)[O-])c1)c1cccc(Br)c1 | 10.8% | Non-toxic | 
21 | N=C(N)N/N=C(/C=C/c1ccccc1)c1ccc([N+](=O)[O-])cc1 | 13.5% | Non-toxic | 
22 | N=C(N)N/N=C(/C=C/c1cccc([N+](=O)[O-])c1)c1ccc(Cl)cc1Cl | 5.4% | Non-toxic | 
23 | COc1ccc(/C=C/C(=N/NC(=N)N)c2cccc([N+](=O)[O-])c2)cc1OC | 45.8% | Non-toxic | 
